# Rows were chosen to be rich in hits. Some 2% of all compounds tested hit in one or more screens of this group.
# Apaf1 inhib = human Apaf-1 inhibition | O14727 | reconstituted apoptosome caspase-3 activity, DEVD-Rh110 fluorescence | actives 0.71% (n = 330,000) | inhibition, % at 20 µM; active = inhibition of at least 40% at 20 µM;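 note: plate controls were DMSO wells for no effect and DEVD-CHO caspase inhibitor wells for full effect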
#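 Assay system – apoptosome proteins · Medium – Hepes buffer, pH 7.5 · Also added – cytochrome c with DEVD-Rh110 · Timing – 30 min compound preincubation, 50 min activation, room temperature · Detection – Rh110 fluorescence, excitation 480 nm, emission 540 nm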
# PP5 primary = blocks human protein phosphatase 5 activity; P53041; inhibition, % at 6.7 µM; purified PP5c, OMFP substrate fluorescence; actives 0.18% (n = 320,000);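 active = inhibition above the campaign's mean inhibition across all tested compounds plus 3 SD, cut at about 9.5% in these data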;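 note: 0% = DMSO only and 100% = 100 µM cantharidin control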
# Target sequence (P53041 whole entry, looked up): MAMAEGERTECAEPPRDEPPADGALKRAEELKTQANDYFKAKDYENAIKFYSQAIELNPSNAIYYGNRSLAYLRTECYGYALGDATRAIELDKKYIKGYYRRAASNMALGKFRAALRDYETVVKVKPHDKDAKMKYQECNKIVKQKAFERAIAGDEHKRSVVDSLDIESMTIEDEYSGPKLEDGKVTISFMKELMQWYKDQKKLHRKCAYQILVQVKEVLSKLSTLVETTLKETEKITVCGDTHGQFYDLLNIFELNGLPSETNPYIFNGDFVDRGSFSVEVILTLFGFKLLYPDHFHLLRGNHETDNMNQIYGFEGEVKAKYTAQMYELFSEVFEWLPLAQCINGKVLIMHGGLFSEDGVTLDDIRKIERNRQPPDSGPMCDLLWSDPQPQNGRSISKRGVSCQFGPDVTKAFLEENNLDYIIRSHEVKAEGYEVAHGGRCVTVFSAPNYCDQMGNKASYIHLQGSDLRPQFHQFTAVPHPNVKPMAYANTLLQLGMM
# CTSL1 counter = cathepsin L1 inhibition, PFM18AAP counter-screen. recombinant F. hepatica cathepsin L1, Z-Leu-Arg-MCA fluorescence. inhibition, % at 5.96 µM. actives 0.49% (n = 300,000);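 active = inhibition above the mean of all tested compounds plus 3 SD, set per screening campaign, cut at about 17% in these data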;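 note: 0% = plate median of test compound wells and 100% = 1 µM Z-Phe-Ala-diazomethylketone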
# UCH37 DUB inh = human UCH37 deubiquitinating enzyme inhibition | AID 588478 | purified proteasome/UCH37, Ub-AMC cleavage fluorescence | actives 0.33% (n = 330,000) | Q9Y5K5 | inhibition, % (test concentration not listed);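 active = mean inhibition over replicate wells above about 20%, limit read from the data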;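 note: 0% = compound-free wells with enzyme and 100% = wells lacking proteasome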
#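 Material: Human UCH37 enzyme supplied as purified proteasome complex | Schedule: 30 min compound-proteasome preincubation then 25 min substrate reaction, room temperature | Detection: AMC fluorescence from Ub-AMC cleavage, excitation 355 nm, emission 460 nm | Benchmarks: Wells without proteasome as full block, compound-free enzyme plus substrate as uninhibited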
# PAD4 inh = blocks human protein arginine deiminase 4 | Q9UM07 | recombinant PAD4, RCA probe fluorescence polarization | inhibition, % at 6.36 µM | actives 0.41% (n = 330,000) | AID 485272;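 active = percent inhibition above a cutoff equal to the mean of all tested compounds plus 3 SD, cut at about 15% in these data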;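 note: 0% = PAD4 with RCA probe and DMSO and 100% = probe without PAD4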
# GSTO1 inh = GSTO1 inhibition, counter-screen for RBBP9 inhibitors; inhibition, % at 5.96 µM; actives 1.1% (n = 300,000); recombinant GSTO1, activity-based probe fluorescence polarization;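 active = inhibition above the campaign mean inhibition plus 3 SD, cut at about 35% in these data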;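 note: 0% = GSTO1-1 with DMSO and 100% = wells lacking GSTO1-1 enzyme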
# The depositor's hits bear a star; i = inactive; nt = no result given.
SMILES,Apaf1 inhib,PP5 primary,CTSL1 counter,UCH37 DUB inh,PAD4 inh,GSTO1 inh
Nc1cccnc1Sc1cccc(Cl)c1,76*,-2,8,-8,-5,0
Cc1ccc(-n2nc3ccc(NC(=O)C(C)C)cc3n2)cc1,-152,2,-1,-27,-1,1
CC(C)c1ccc(-n2nc3ccc(N)cc3n2)cc1,63*,3,2,5,-6,1
COc1ccc(/C(C)=N/OC/C(O)=C(\C#N)c2nc3ccccc3[nH]2)c(OC)c1,2,1,-3,nt,3,37*
O=C(COC(=O)c1ccc([N+](=O)[O-])o1)NC1CCCc2ccccc21 (configuration not stated),12,nt,nt,20*,-14,nt
CON=CC(=NNc1ccc(OC)cc1)C(=O)c1ccc(OC)cc1,nt,nt,nt,3,nt,nt
CC(C)(C)c1cc(C(=O)NN=Cc2ccc(F)cc2)n(-c2ccccc2)n1,nt,nt,nt,1,nt,nt
O=C1C(Cl)=C(N2CCCCC2)C(=O)N1c1ccccc1,-3,1,54*,0,2,19
COc1ccc(-n2c(=O)c3c4c(sc3n3c(=S)[nH]nc23)CCC4)cc1,4,1,17*,3,0,6
CC(=NO)c1c(O)c(C)c(-c2ccccc2)n(-c2ccccc2)c1=O,nt,nt,nt,5,nt,nt
O=C(O)c1cccc(Nc2ccc([N+](=O)[O-])c3nonc23)c1,17,1,0,24*,-5,3
CC(C)(C)OC(=O)N[C@@H](Cc1ccccc1)c1nnc(S(=O)(=O)Cc2ccccc2)o1,3,1,25*,nt,1,1
Cc1cc(C)nc(N(C#N)CC(=O)c2ccccc2)n1,-17,1,69*,5,3,-14
Cc1ccc(S(=O)(=O)N(CC(=O)N(C)C)c2cccc([N+](=O)[O-])c2)cc1,6,-1,-1,1,-3,9
CCn1c(SCC(=O)NN=Cc2cccs2)nc2ccccc21,nt,nt,nt,3,nt,nt
CC(=NNC(=O)Cc1cc(=O)[nH][nH]1)c1cccc([N+](=O)[O-])c1,nt,nt,nt,-2,nt,nt
COc1ccc(C=NNC(=O)c2cccc(Br)c2)cc1CSc1ccccn1,nt,nt,nt,-17,nt,nt
CCOc1cc(C=NNC(=O)c2cc(C)[nH]n2)ccc1OC(=O)c1ccc([N+](=O)[O-])cc1,nt,nt,nt,-4,nt,nt
O=C(O)C1Nc2c(C(=O)N3CCOCC3)cccc2C2C=CCC12 (configuration not stated),13,0,2,6,-12,36*
Cc1cc(C)c2c(c1)NC(C(=O)O)C1CC=CC21 (configuration not stated),20,-5,1,-1,-2,18
O=C(NN=Cc1cccc(F)c1)c1ccc(-c2ccccc2)cc1,nt,nt,nt,1,nt,nt
FC(F)(F)c1cc(CCN2CCNC[C@H]2Cc2cccc3ccccc23)cc(C(F)(F)F)c1,72*,6,0,nt,2,0
CCOc1cc(N2CCOCC2)c(OCC)cc1NC(=O)COC(=O)c1cccc2ccccc12,11,3,30*,0,1,4
O=C(NN=Cc1ccncc1)c1cccc(NC(=O)c2ccccc2Cl)c1,nt,nt,nt,-2,nt,nt
On1c2c(c3c4nonc4ccc31)CCCC2,27,3,1,nt,-5,13
SMILES,Apaf1 inhib,PP5 primary,CTSL1 counter,UCH37 DUB inh,PAD4 inh,GSTO1 inh
Oc1oc(-c2ccccc2)nc1/C=N/c1nccs1,-12,4,45*,nt,1,-2
O=C(O)CCc1ccc(-c2ccc(Br)cc2)n1-c1cccc(O)c1,4,1,-1,2,2,35*
Cn1c(=O)c(=O)n(C)c2cc(S(=O)(=O)CCC(=O)Nc3ccc(C(F)(F)F)cc3)ccc21,21,-1,17*,3,1,7
COC/C=C/C1=CC2=CC(=O)C(C)(OC(=O)c3cnc4ccccc4n3)C(=O)C2=CN1CCCCO (configuration not stated),32,1,1,6,-2,31
O=C(CC(=NO)c1ccccc1O)C(F)F,nt,nt,nt,5,nt,nt
CC1CN(S(=O)(=O)c2cc(C(=O)NCCC3=CCCCC3)ccc2Cl)CC(C)O1 (configuration not stated),20,-1,4,5,3,19
CCN1C(=NCCc2ccccn2)N[C@@H](c2cccc(C(F)(F)F)c2)C(C(=O)OC)=C1C,-114,nt,nt,4,0,nt
COc1cccc(NS(=O)(=O)c2cc3c(cc2C)N(C)CCO3)c1,-1,4,1,4,-2,3
COc1ccc(C=NNC(N)=S)cc1OC(=O)c1ccccc1,nt,nt,nt,4,nt,nt
CC(=O)C1=C(O)C(=O)N(CCN(C)C)C1c1ccc(Cl)cc1 (configuration not stated),nt,nt,nt,24*,nt,nt
NC1=CC(=O)c2cccc3cccc1c23,8,0,1,nt,15*,24
COc1ccc(CNC(=O)C2(CC3CC(c4ccccc4)=NO3)CCN(C(=O)C3CCCC3)CC2)cc1 (configuration not stated),-2,1,-2,30*,1,4
COCCCNC(=O)c1ccccc1Oc1ccccc1,-21,1,0,4,1,6
CCN1CCc2c(sc(NC(=O)c3ccc4ccccc4c3)c2C(N)=O)C1,40*,3,2,nt,-1,-18
Oc1ccc2oc3c(c2c1C=Nn1cnnc1)CCCC3,nt,nt,nt,1,nt,nt
COc1cccc(-c2nnc3sc(-c4ccccc4)nn23)c1,20,2,-1,1,-1,-2
COc1cc(C2C(C#N)=C(N)Oc3n[nH]c(-c4cccs4)c32)cc(OC)c1O (configuration not stated),-1,3,-3,2,10,35*
Cc1ccc(C)c(C(C)NC(=O)C2C3CCC(O3)C2C(=O)O)c1 (configuration not stated),-1,82*,5,nt,-1,6
Cc1ccc(-n2nc3ccc(N)cc3n2)cc1,82*,1,1,i,-7,30
CC(=O)Nc1ccc(NC(=S)NC(=O)C2CC2)cc1,-15,2,30*,nt,4,-1
COc1ccc(NC(=O)CSc2nnc(-c3cccs3)n2C)cc1OC,-3,2,-3,2,0,-6
NC(=O)c1cc(N)ccc1N1CCCCC1,-2,3,0,4,-1,-1
CCN(CC)CCOC(=O)c1ccc(NC(=O)CCCN2C(=O)/C(=C\c3cccs3)SC2=S)cc1,60*,1,6,5,-6,8
